Results taken from ChEMBL document CHEMBL1145834, “Novel selective hindlimb vasodilators: synthesis and biological activity of 1-acyl-4-aminopiperidine derivatives” (2003).

Tests used:
Format in all cases: functional, Canis lupus familiaris
Canis familiaris [1] = species: Canis familiaris; assay: Vasodilatory activity (at 100 nmol) relative to nifedipine (at 10 nmol) by coronary artery blood flow (CBF) in isolated blood perfused canine heart preparations.
Procedure, shortened: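 The canine heart was isolated after pentobarbital (30 mg/kg iv), heparin (500 U/kg) and exsanguination. A septum–papillary muscle preparation was perfused with donor-dog blood via the anterior septal artery at constant 100 mmHg. It was preloaded to 2 g and paced at 120/min with 5 ms pulses at 1.2× threshold. Septal artery flow was read by electromagnetic flowmeter as CBF, and drugs were given intra-arterially. Ratio = effect of test compound (100 nmol) / effect of nifedipine (10 nmol). Means ± SE, n = 3 or 1.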

Canis familiaris [2] = species: Canis familiaris; assay: Vasodilatory activity (at 10 nmol) relative to nifedipine (at 1 nmol) by femoral artery blood flow (FBF) in autoperfused canine femoral artery preparations.
Procedure, shortened: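 Dogs were anesthetized with pentobarbital (30 mg/kg iv, then 4 mg/kg/h infusion) and heparinized (700 U/kg, then 100 U/kg/h). The right femoral artery was autoperfused with carotid blood at 90 mL/min by pump. Flow was read by electromagnetic flowmeter in the circuit, and drugs were given intra-arterially by microsyringe. Ratio = effect of test compound (10 nmol) / effect of nifedipine (1 nmol). Means ± SE, n = 3 or 1.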

Canis familiaris [3] = assay: Cardiovascular effect upon coronary artery blood flow(CBF) in anesthetized open-chest dogs at a dose of 10 ug/ kg administered intravenously
Procedure, shortened: (§1)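 Mongrel dogs anesthetized with pentobarbital sodium 30 mg/kg, open chest. Parameters allowed to stabilize, then drug given as single 10 μg/kg iv dose via femoral vein cannula. FBF and CBF expressed as % change from predose value; BP as change from predose value. Means ± SE, n = 3.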

Canis familiaris [4] = assay: Cardiovascular effect upon blood pressure(BP) in anesthetized open-chest dogs at a dose of 10 ug/ kg administered intravenously; procedure, shortened: as §1
Canis familiaris [5] = assay: Cardiovascular effect upon femoral artery blood flow(FBF) in anesthetized open-chest dogs at a dose of 10 ug/ kg administered intravenously; procedure, shortened: as §1

Row | Compound | CBF Ratio (Canis familiaris [1]) | FBF Ratio (Canis familiaris [2]) | CBF % change (Canis familiaris [3]) | BP (Canis familiaris [4]) | FBF % change (Canis familiaris [5]) | CBF Ratio (Canis familiaris [3]) | FBF Ratio (Canis familiaris [5])
1 | CCC(=O)Nc1c(C)cc(C(=O)N2CCC(N(C)CCc3ccccc3)CC2)cc1[N+](=O)[O-] | 0.09 | 0.24 |  |  |  |  | 
2 | CCc1cc(C(=O)N2CCC(N(C)CCc3ccccc3)CC2)cc2c1NC(=O)CC2.O=C(O)C(=O)O | 0.18 | 1.07 | 15 | -26 mmHg | 54 |  | 
3 | Cc1cc2c(cc1C(=O)N1CCC(N(C)CCc3ccccc3)CC1)CCC(=O)N2.O=C(O)C(=O)O | 0.02 | 3.01 | 11 | -13 mmHg | 41 |  | 
4 | CCc1cc(C(=O)N2CCC(N(C)CCc3ccccc3)CC2)cc2ccc(O)nc12.O=C(O)C(=O)O | 0.18 | 0.96 | 26 | -22 mmHg | 78 |  | 
5 | COc1cc2nc(O)ccc2cc1C(=O)N1CCC(N(C)CCc2ccccc2)CC1 | 0.04 | 1.07 | 7 | -9 mmHg | 26 |  | 
6 | CN(CCc1ccccc1)C1CCN(C(=O)c2cc3c(c([N+](=O)[O-])c2)NC(=O)CC3)CC1 | 0.28 | 0.68 |  |  |  |  | 
7 | CN(CCc1ccccc1)C1CCN(C(=O)c2ccc3c(c2)NC(=O)CC3)CC1 | 0.07 | 0.19 |  |  |  |  | 
8 | CCC(=O)Nc1ccc(C(=O)N2CCC(N(C)CCc3ccccc3)CC2)cc1 | 0.02 | 1.23 | 5 | -7 mmHg | 38 |  | 
9 | CCC(=O)Nc1cc(C)c(C(=O)N2CCC(N(C)CCc3ccccc3)CC2)cc1C.Cl | 0 | 0.49 |  |  |  |  | 
10 | CN(CCc1ccccc1)C1CCN(C(=O)C2CC(=O)Nc3ccccc32)CC1.Cl (stereo not drawn) | 0.01 | 0.85 | 13 | -15 mmHg | 101 |  | 
11 | CN(CCc1ccccc1)C1CCN(C(=O)c2cccc3c2NC(=O)CC3)CC1.Cl | 0.09 | 0.62 |  |  |  |  | 
12 | CCC(=O)Nc1c(C)cc(C(=O)N2CCC(N(C)CCc3ccccc3)CC2)cc1OC.Cl | 0 | 0.7 |  | -14 mmHg |  | 11 | 48
13 | Cc1cc(C(=O)N2CCC(N(C)CCc3ccccc3)CC2)cc2c1NC(=O)CC2.Cl | 0.14 | 0.67 | 13 | -26 mmHg | 32 |  | 
14 | CCC(=O)Nc1ccc(C(=O)N2CCC(N(C)CCc3ccccc3)CC2)c(C)c1C.Cl | 0 | 0.43 |  |  |  |  | 
15 | CN(CCc1ccccc1)C1CCN(C(=O)c2ccc3c(c2)CCC(=O)N3)CC1.Cl | 0 | 1.64 | 11 | -9 mmHg | 38 |  | 
16 | CN(CCc1ccccc1)C1CCN(C(=O)c2cccc3nc(O)ccc23)CC1.Cl | 0.01 | 0.32 |  |  |  |  | 
17 | CC(C)c1cc(C(=O)N2CCC(N(C)CCc3ccccc3)CC2)cc2c1NC(=O)CC2.Cl | 0.25 | 1.13 | 15 | -19 mmHg | 73 |  | 
18 | COc1cc(C(=O)N2CCC(N(C)CCc3ccccc3)CC2)cc2ccc(O)nc12.Cl | 0.04 | 1.36 | 10 | -10 mmHg | 55 |  | 
19 | CCC(=O)Nc1ccc(C(=O)N2CCC(N(C)CCc3ccccc3)CC2)cc1Cl.Cl | 0.16 | 1.71 |  |  |  |  | 
20 | CCC(=O)Nc1c(C)cc(C(=O)N2CCC(N(C)CCc3ccccc3)CC2)cc1Cl.Cl | 0.08 | 0.1 |  |  |  |  | 
21 | CCC(=O)Nc1ccc(C(=O)N2CCC(N(C)CCc3ccccc3)CC2)cc1[N+](=O)[O-].Cl | 0.26 | 0.29 |  |  |  |  | 
22 | CCCc1cc(C(=O)N2CCC(N(C)CCc3ccccc3)CC2)cc2ccc(O)nc12.Cl | 0.35 | 1.61 | 8 | -22 mmHg | 67 |  | 
23 | CN(CCc1ccccc1)C1CCN(C(=O)c2cc([N+](=O)[O-])c3nc(O)ccc3c2)CC1.Cl | 1.15 | 1.6 | 9 | -21 mmHg | 32 |  | 
24 | COc1cc2c(cc1C(=O)N1CCC(N(C)CCc3ccccc3)CC1)CCC(=O)N2.Cl | 0 | 1.98 | 8 | -8 mmHg | 26 |  | 
25 | COC(=O)C1=C(C)NC(C)=C(C(=O)OC)C1c1ccccc1[N+](=O)[O-] [NIFEDIPINE] |  |  | 104 | -37 mmHg | -28 |  | 
